Sampled rows, rich in hits. Any-hit rate of the full collection: about 2.3%.
COUP-TFII inh = NR2F2 transcriptional activity inhibitors, primary screen, cell-based, luciferase reporter, HEK293T, luminescence; inhibition, % at 8.6 µM; actives 0.7% (n = 370,000); COUP transcription factor 2 (Homo sapiens), P24468; HEK293T NGFI-A luciferase reporter;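 active = inhibition above a per-plate cutoff, mean inhibition of test wells between control levels plus 3 SD, cut at about 38% in these data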;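 also: cells cotransfected with COUP-TFII expression vector driving the NGFI-A reporter; 0% = median of COUP-TF2 test wells and 100% = reporter-only cells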
NR2E3 ag-1 = inhibitors of NR2E3-RetCOR corepressor binding, primary screen, NR2E3 agonist project, biochemical, TR-FRET, GST-NR2E3, biotin-RetCOR | Photoreceptor-specific nuclear receptor (Homo sapiens), Q9Y5X4 | 1536-well | inhibition of corepressor binding, % at 4.78 µM | actives 0.12% (n = 320,000) | AID 2300, 2010;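 active = percent inhibition above the cutoff of mean plus 3 SD of all tested compounds, set per screening campaign, cut at about 20% in these data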;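 also: 0% = DMSO wells and 100% = biotin wells as full block of FRET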
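System: GST-NR2E3 and biotin-RetCOR proteins; probe or stimulus: 7 nM biotin-RetCOR; doses: compound at 4.8 µM, single dose; schedule: Compound–protein incubation for 5 h at 4 °C; detection: time-resolved FRET; read-out: percent inhibition; controls: biotin wells as high control, 0.6% DMSO wells as low control; format: 1536-well plates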
NR2E3 ag-2 = NR2E3 agonists in two-hybrid cells, primary screen, cell-based, luminescence, CHO-S, Gal4-NCOR/VP16-NR2E3; Photoreceptor-specific nuclear receptor (Homo sapiens), Q9Y5X4; luciferase; inhibition of corepressor binding, % at 3.98 µM; actives 0.35% (n = 360,000); AID 602229, 2012;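 active = inhibition above the mean of all tested compounds plus 3 SD, cut at about 70% in these data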;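 also: 0% = DMSO with NR2E3 transfected cells and 100% = cells lacking NR2E3 construct; higher means lower luciferase signal from less NR2E3 corepressor binding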
GalR3 antag = GalR3 antagonists in HEK293 cells, primary screen, cell-based, fluorescence readout; HEK293 GalR3-CNG cAMP membrane potential fluorescence; galR3 body fused to GalR1 C-terminus; actives 0.44% (n = 360,000); Galanin receptor type 3 (Homo sapiens), O60755; inhibition, % at 3 µM; AID 651719, 2012;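 active = inhibition above the screen-wide average plus 3 SD, cut at about 13% in these data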;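 also: forskolin and galanin both at EC90 stimulate the cells; cAMP rise reported by CNG channel membrane potential dye signal; 0% = forskolin plus galanin with DMSO and 100% = forskolin alone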
CHT block = inhibitors of human choline transporter CHT | High affinity choline transporter 1 (Homo sapiens), Q9GZV3 | CHT-expressing cells, membrane potential dye, choline response; active compounds read low | B-score at 10 µM | actives 0.86% (n = 310,000) | AID 488975, 2010;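 active = B-score over 3 SD under the library average, and starting fluorescence ratio not unusually high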;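 also: choline stimulus applied at its EC90 after an EC20 pre-addition; B-score computed on integrated fluorescence ratio after choline addition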
Target sequence (Q9GZV3 whole entry, looked up): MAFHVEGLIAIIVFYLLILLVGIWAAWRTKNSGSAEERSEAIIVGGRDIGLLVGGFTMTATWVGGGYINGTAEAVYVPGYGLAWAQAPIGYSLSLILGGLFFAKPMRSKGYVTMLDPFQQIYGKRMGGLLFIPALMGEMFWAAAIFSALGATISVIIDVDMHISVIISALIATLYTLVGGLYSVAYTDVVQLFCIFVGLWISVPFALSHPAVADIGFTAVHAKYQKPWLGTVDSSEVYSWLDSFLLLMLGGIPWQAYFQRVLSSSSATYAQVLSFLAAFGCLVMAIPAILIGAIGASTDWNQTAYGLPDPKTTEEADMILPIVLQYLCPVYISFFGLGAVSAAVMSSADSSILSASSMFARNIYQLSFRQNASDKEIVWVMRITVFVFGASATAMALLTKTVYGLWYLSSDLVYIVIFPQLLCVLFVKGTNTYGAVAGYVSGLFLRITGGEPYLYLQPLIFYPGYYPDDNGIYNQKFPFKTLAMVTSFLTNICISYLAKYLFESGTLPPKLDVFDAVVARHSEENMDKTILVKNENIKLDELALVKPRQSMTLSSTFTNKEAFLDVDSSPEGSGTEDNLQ
CHT allo act = CHT positive allosteric modulators, primary screen, cell-based, membrane potential dye, choline EC20 | actives 0.49% (n = 310,000) | CHT-expressing cells; active compounds read high; LV-AA mutant CHT in HEK293 cells | B-score at 10 µM;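 active = initial fluorescence not abnormally high and integrated response B-score, plate-corrected, over 3 SD above library mean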
CHT act confirm = CHT activators, confirmation, cell-based, membrane potential dye, duplicate; shares compounds with CHT allo act; CHT-expressing cells, membrane potential dye fluorescence (FDSS); % of choline EC20–EC90 response window; HEK293 expressing CHT LV-AA mutant; choline added at its EC20; activation, % at 10 µM; actives 91% (n = 2,500);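 active = primary screen active, with duplicate mean activation above negative control mean plus 3 SD, cut at about 11% in these data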
HEK293 MP dye = membrane potential response in parental HEK293 cells, counter-screen for CHT activator project, cell-based, membrane potential dye | shares compounds with CHT allo act | membrane potential dye fluorescence (FDSS); measured after EC20 choline addition | ratio readout change at 10 µM, hits read low | actives 62% (n = 2,500) | AID 623908, 2012;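 active = duplicate-averaged ratio beyond 3 SD from buffer wells, up or down, though filed actives are nearly all decreases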
Numbers without * were called inactive; i = inactive; nt = not tested or not shown; ! = a repeat was not active.

SMILES	COUP-TFII inh	NR2E3 ag-1	NR2E3 ag-2	GalR3 antag	CHT block	CHT allo act	CHT act confirm	HEK293 MP dye
C=C(C(=O)c1ccccc1)C(c1ccccc1)C(C)C(=O)c1ccccc1 (stereo not given)	-21	0	5	0	i	i	nt	nt
Cc1ccc(Nc2cc(C)c3ccc(O)cc3n2)cc1C	-5	0	-28	-3	i	i	nt	nt
CCOC(=O)C1=C(C)S/C(=C\N(C)C)C1=O	2	3	-11	-1	i	11*	61*	-54*
CC(=O)N(c1ccc(Cl)cc1)c1cn(C(C)=O)c2ccccc12	13	1	4	-5	i	i	nt	nt
Cc1cc(=O)n2nc(-c3ccccc3)sc2c1C#N	3	3	-1	-1	i	6.4*	29*	-27*
COc1ccc2c(c1)c(C)cc[n+]2Cc1ccccc1	10	nt	-33	-7	i	6.7*	74*	-67*
Cc1sc2nc(CN3CCCC3)nc(NCc3ccncc3)c2c1C	-14	0	11	6	i	6.3*	32*	-34*
Cc1cc(C)nc(NC(=O)C(c2ccccc2)c2ccccc2)c1	8	-1	-10	-5	i	6.9*	40*	-35*
Cc1cc(Nc2c(C)n(C)n(-c3ccccc3)c2=O)n2c(nc3ccccc32)c1C#N	-25	2	8	1	i	i	nt	nt
Cc1ccc2nc(N3CCN(C)CC3)c(C=O)c(=O)n2c1	-18	5	-42	-8	i	i	74*	-51*
CCOc1cc(/C=C2\SC(=S)N(NS(=O)(=O)c3ccccc3)C2=O)ccc1O	-9	-46	-13	-8	i	i	nt	nt
Cc1nc(NC2=NCN(CCCN3CCOCC3)CN2)nc2c(C)cccc12	nt	3	-8	nt	i	i	48*	-56*
COc1ccc(C(=O)c2c3ccc(C(F)(F)F)cc3[n+]([O-])n2CCCC(N)=O)cc1	-3	2	-5	0	i	i	nt	nt
O=C1N=C(O)CN1/N=C/c1ccc(-c2ccc([N+](=O)[O-])cc2)o1	0	3	0	nt	i	7.6*	32*	-32*
CC(C)c1nc(N2CCN(C(=O)c3ccco3)CC2)c(C#N)c2c1COC(C)(C)C2	23	3	-18	-3	i	6.6*	23*	i
COc1ccc2c(c1)CN1CN(Cc3ccccc3)S(=O)(=O)CC21 (stereo not given)	4	nt	nt	nt	nt	nt	nt	nt
C/C(=N/NC(=O)c1ccoc1C)c1cccs1	-46	nt	nt	nt	nt	nt	nt	nt
CCOC(=O)c1c(CN2CCOCC2)n(C)c2cc(Br)c(O)c(CN(C)C)c12	6	0	-45	-3	i	7.4*!	45*	-33*
COCCCN1C(=O)[C@H](CC(=O)NCCCCc2ccccc2)[C@]2(C(=O)OC)CCCCC=C12	2	nt	nt	nt	nt	nt	nt	nt
O=[N+]([O-])c1ccc(OC/C=C2\Oc3ccc([N+](=O)[O-])cc3C2N2CCOCC2)cc1 (stereo not given)	12	1	-2	-5	i	7.5*	30*	i
COc1ccc(N(C)C(=O)c2oc(=O)c3ccccc3c2-c2ccccc2)c(OC)c1	3	3	2	-8	i	6.3*	33*	i
Cc1sc2ncn3cnnc3c2c1C	5	2	-11	-1	i	i	45*	-41*
CCCn1c(NCc2ccc3c(c2)OCO3)nc2ccccc21	-22	-2	-7	-9	i	i	20*	-24*
CC(C)(C)NC(=O)c1oc2ccccc2c1COc1ccccc1	-10	-4	-3	-6	i	i	33*	i
Cc1sc(-c2ccccn2)nc1OC(=O)c1ccc(Cl)c(Cl)c1	0	2	-5	-2	i	i	nt	nt
SMILES	COUP-TFII inh	NR2E3 ag-1	NR2E3 ag-2	GalR3 antag	CHT block	CHT allo act	CHT act confirm	HEK293 MP dye
Cc1nn(-c2ccccc2)c(C)c1/C=N/n1c(-c2ccc(Cl)cc2)n[nH]c1=S	7	-1	6	-3	i	i	8	i
COC(=O)c1c(-c2ccc(OC)cc2)sc2ccc(N3CCOCC3)cc12	-40	nt	-78	6	nt	nt	nt	nt
O=C(O)CCn1c(SCc2ccccc2)nc2ccccc21	-3	-2	-54	-4	i	i	nt	nt
COC(=O)[C@H](C(C)C)N1Cc2nnn(Cc3ccccc3)c2-c2cc(F)ccc2S1(=O)=O	2	nt	nt	nt	nt	nt	nt	nt
Cc1n(Cc2ccccc2)c2cc([N+](=O)[O-])ccc2[n+]1Cc1ccccc1	18	4	7	-2	i	8.3*	72*	-58*
CC(C)(C)n1nnnc1C(c1ccc(C#N)cc1)N1CCCC2(CCCCC2)C1 (stereo not given)	11	0	-17	-7	i	i	52*	i
O=C(CCc1ccccc1)N[C@H]1[C@H](OC(=O)c2cnccn2)CCC[C@@]12C(=O)N(Cc1ccccc1)c1ccccc12	3	nt	nt	nt	nt	nt	nt	nt
C[C@@H]1CCN(C2CC2)S(=O)(=O)c2ccc(N3CC[C@H](O)C3)cc2O1	-9	nt	nt	nt	nt	nt	nt	nt
COC(=O)[C@H](C(C)C)N(Cc1cn(Cc2ccc(C)cc2)nn1)S(=O)(=O)c1ccc(F)cc1Br	18	nt	nt	nt	nt	nt	nt	nt
Cc1cccc(N=Cc2[nH]c3ccc(Br)c(Cl)c3c2O)c1	5	-5	-26	-1	i	i	12*	i
COc1ccc(NC(=O)CSc2nc3ccccc3c(=O)n2CCCN2CCCCC2)c(OC)c1	1	1	-17	-7	i	12*	73*	-39*
Cc1ccc(Sc2cc(NCCCO)c([N+](=O)[O-])c3nonc23)cc1	6	2	-13	-6	i	i	nt	nt
O=C1N(Cc2cccc(Cl)c2)C[C@@H]2C[C@@H](c3cccn3-c3ccccn3)N3CCC[C@@]123	5	0	-6	-5	i	7.1*	53*	i
COC(=O)C[C@@H]1CC[C@H]2[C@H](COc3ccc(NC(=O)c4ccc(OC)cc4)cc3C(=O)N2C)O1	-4	nt	nt	nt	nt	nt	nt	nt

Screens: PubChem, several laboratories
